The target in the first experiment is T1, 3',5'-cyclic-AMP phosphodiesterase 4D (Homo sapiens, UniProt Q08499). The experiment can be described thus: Inhibition of PDE4D2 (unknown origin) by preincubated for 30 mins before substrate addition and measured after 60 mins by IMAP TR-FRET phosphodiesterase evaluation assay. Put shortly: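 Purchased PDE4D2 at 5.0 pg/μL in IMAP buffer (10 mM Tris pH 7.2, 10 mM MgCl2, 0.05% NaN3, 1 mM DTT, 0.1% phosphate-free BSA). Compound or vehicle preincubated 30 min at RT, then FAM-cAMP added (200 nM final), 60 min at RT. Stopped with IMAP Tb binding reagent, 60 min at RT, fluorescence read. IC50 by four-parameter nonlinear fit, three independent replicates.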
T1 sequence (Q08499 whole entry): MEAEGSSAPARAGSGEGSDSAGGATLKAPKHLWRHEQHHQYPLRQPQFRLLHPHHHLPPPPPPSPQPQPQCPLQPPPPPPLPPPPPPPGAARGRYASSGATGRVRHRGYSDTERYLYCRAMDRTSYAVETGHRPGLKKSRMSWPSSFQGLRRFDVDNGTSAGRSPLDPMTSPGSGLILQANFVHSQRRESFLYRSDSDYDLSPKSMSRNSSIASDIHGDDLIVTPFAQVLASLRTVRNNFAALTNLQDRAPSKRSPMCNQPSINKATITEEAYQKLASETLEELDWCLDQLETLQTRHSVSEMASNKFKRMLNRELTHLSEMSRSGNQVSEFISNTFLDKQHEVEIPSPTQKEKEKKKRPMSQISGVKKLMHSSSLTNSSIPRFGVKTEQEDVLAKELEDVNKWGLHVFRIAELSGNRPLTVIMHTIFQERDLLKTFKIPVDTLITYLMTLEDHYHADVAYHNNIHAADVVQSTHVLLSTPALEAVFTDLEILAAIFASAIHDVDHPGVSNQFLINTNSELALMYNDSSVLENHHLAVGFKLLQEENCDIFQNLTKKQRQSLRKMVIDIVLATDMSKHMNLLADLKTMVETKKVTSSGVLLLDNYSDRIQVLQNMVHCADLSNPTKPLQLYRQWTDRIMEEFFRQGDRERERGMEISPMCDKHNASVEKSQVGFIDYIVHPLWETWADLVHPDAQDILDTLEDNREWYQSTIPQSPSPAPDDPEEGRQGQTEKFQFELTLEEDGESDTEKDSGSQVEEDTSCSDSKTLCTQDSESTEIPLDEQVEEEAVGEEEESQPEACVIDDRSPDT
Turning to `COCc1ccc2c(c1C#Cc1ccc(O)cc1)C(c1ccc(OC)cc1)(c1ccc(OC)cc1)c1cc(O)ccc1-2`, the IC50 amounted to 2.8 µM. The same measure, in the same setting: the figure for `COc1ccc([C@@]2(c3ccc(O)cc3)c3cc(O)ccc3-c3ccc(CO)c(C#Cc4ccc(O)cc4)c32)cc1` is 32.1 µM.

`COc1ccc(C2(c3ccc(OC)cc3)c3cc(O)ccc3-c3ccc(CO)c(C#Cc4ccc(O)cc4)c32)cc1` showed an IC50 of 5.4 µM. For the compound `COc1ccc(-c2c3ccc(OC)cc3c3c4c(ccc(-c5ccc(O)cc5)c24)[C@@H](c2ccc(O)cc2)OC3=O)cc1`, the IC50 was above 30 µM. Still for that read-out and setting: next, `COCc1ccc2c(c1C#Cc1ccc(O)cc1)C(c1ccc(O)cc1)(c1ccc(O)cc1)c1cc(O)ccc1-2`: 23.2 µM. On the same count and under the same terms, the figure for `COc1ccc([C@@]2(c3ccc(O)cc3)c3cc(O)ccc3-c3ccc(C)c(C#Cc4ccc(O)cc4)c32)cc1` is 19.5 µM. The same measure, in the same setting: the figure for `COCc1ccc2c(c1C#Cc1ccc(O)cc1)[C@](c1ccc(O)cc1)(c1ccc(OC)cc1)c1cc(O)ccc1-2` is 33.8 µM; for `COc1ccc(-c2c3ccc(OC)cc3c3c4c(ccc(-c5ccc(O)cc5)c24)C(=O)O[C@H]3c2ccc(O)cc2)cc1` it is 13.7 µM; for `COc1ccc(C2(c3ccc(OC)cc3)c3cc(O)ccc3-c3ccc(C)c(C#Cc4ccc(O)cc4)c32)cc1` it is 24.6 µM. In the case of `COCc1cc(O)c2c(c1C#Cc1ccc(O)cc1)C(c1ccc(O)cc1)(c1ccc(O)cc1)c1cc(O)ccc1-2`, it took 29.5 µM to reach half-maximal inhibition (IC50).

The next experiment deals with T1, 3',5'-cyclic-AMP phosphodiesterase 4D. The experiment can be described thus: Inhibition of human PDE4D2 catalytic domain (86 to 413 residues) expressed in Escherichia coli strain BL21 using [3H]cAMP as substrate after 15 mins by liquid scintillation counter analysis.
The compound `O=C1C=CC(=C(c2ccc(O)cc2)c2c(-c3ccc(O)cc3)ccc(CO)c2C#Cc2ccc(O)cc2)C=C1` returned a 50% inhibitory concentration (IC50) of 1 µM. The compound `OCc1ccc2c(c1C#Cc1ccc(O)cc1)C(c1ccc(O)cc1)(c1ccc(O)cc1)c1cc(O)ccc1-2` yielded an IC50 of 0.2 µM. On the same count and under the same terms, next, `COc1ccc(C2(c3ccc(OC)cc3)c3cc(O)ccc3-c3cccc(C#Cc4ccc(O)cc4)c32)cc1`: 0.09 µM. Still for that read-out and setting: next, `COc1ccc(C2(c3ccc(OC)cc3)c3cc(O)ccc3-c3ccc(C=O)c(C#Cc4ccc(O)cc4)c32)cc1`: 0.01 µM. The compound `Oc1ccc(C#Cc2ccc(O)c3c2C(c2ccc(O)cc2)(c2ccc(O)cc2)c2cc(O)ccc2-3)cc1` displayed an IC50 of 1.2 µM.
